Measurements from ChEMBL document CHEMBL3826928, “Incorporation of Phosphonate into Benzonaphthyridine Toll-like Receptor 7 Agonists for Adsorption to Aluminum Hydroxide” (J Med Chem, 2016).
Active and inactive are the calls of the source. No cut-off for these calls is given here.

Key:
[1] = molecular target: T1, Toll-like receptor 8 (Homo sapiens) (UniProt Q9NR97); assay: Agonist activity at human TLR8 expressed in HEK293 cells up to 30 uM incubated for 6 hrs by luciferase reporter gene assay relative to resiquimod; format: cell-based
T1 sequence (whole entry): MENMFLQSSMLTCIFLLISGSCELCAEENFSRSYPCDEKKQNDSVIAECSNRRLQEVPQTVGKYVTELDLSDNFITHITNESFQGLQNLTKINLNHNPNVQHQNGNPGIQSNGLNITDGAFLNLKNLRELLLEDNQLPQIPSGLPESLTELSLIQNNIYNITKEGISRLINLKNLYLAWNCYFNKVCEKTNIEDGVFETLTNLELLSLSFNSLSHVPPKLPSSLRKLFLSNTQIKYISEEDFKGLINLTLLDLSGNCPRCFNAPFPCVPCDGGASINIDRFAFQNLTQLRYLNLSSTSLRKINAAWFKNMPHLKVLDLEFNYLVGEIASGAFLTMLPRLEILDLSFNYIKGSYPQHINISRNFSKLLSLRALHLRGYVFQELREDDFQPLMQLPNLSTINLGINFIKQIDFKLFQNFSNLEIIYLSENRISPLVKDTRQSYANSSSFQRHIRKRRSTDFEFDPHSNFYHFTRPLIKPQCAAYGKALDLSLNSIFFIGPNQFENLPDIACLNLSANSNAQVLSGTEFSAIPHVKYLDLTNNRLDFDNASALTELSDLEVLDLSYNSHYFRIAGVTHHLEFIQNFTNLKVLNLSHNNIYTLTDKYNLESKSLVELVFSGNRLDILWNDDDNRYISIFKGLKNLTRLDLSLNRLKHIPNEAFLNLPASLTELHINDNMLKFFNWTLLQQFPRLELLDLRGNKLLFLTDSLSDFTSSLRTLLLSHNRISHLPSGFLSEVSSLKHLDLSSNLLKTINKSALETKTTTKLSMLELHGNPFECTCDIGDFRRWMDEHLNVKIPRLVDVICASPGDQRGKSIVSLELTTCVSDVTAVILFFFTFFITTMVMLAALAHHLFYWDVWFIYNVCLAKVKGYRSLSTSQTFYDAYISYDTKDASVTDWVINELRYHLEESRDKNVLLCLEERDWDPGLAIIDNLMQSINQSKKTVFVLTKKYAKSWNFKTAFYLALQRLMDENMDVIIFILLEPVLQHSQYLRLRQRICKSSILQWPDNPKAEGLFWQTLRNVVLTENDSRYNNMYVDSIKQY

[2] = molecular target: T2, Toll-like receptor 7 (Homo sapiens, UniProt Q9NYK1); assay: Agonist activity at TLR7 in human PBMC assessed as induction of IL-6 secretion in supernatant after 18 hrs
T2 sequence (Q9NYK1 whole entry): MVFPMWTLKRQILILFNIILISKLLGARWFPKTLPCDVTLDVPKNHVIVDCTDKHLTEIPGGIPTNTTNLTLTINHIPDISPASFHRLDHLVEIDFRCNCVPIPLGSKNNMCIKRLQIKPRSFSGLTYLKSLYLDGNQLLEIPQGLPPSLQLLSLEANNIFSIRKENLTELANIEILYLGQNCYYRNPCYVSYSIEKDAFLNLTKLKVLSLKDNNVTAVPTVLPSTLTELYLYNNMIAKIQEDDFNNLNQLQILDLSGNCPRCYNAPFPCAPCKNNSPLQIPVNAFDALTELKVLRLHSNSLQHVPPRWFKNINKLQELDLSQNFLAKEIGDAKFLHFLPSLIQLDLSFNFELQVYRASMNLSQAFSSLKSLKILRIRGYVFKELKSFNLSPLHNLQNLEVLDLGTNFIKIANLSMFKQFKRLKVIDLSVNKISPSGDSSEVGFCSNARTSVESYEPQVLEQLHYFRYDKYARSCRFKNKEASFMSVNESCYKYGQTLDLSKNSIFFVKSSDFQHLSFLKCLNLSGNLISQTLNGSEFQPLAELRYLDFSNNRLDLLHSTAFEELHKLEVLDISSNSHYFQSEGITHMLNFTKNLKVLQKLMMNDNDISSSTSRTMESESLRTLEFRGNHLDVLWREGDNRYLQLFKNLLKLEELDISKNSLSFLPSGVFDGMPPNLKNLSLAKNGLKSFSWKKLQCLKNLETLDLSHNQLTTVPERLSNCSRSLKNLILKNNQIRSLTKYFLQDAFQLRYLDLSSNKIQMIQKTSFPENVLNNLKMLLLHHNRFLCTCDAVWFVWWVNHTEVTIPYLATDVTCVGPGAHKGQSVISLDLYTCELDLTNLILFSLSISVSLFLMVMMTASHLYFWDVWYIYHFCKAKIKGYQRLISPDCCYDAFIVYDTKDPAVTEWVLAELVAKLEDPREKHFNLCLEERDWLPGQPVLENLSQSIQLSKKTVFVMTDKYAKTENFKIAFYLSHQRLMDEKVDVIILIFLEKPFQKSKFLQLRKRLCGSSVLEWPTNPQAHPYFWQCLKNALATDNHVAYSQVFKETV
Method in brief: (§1)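 Isolated human PBMCs washed in PBS, resuspended in RPMI1640 with 10% heat-inactivated FBS, pyruvate, HEPES, at 1 × 10⁶ cells/mL. Compounds as in-situ sodium salts from 10 mM aqueous stocks, 3-fold 10-point dilutions from 30 μM.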

[3] = molecular target: T3, Toll-like receptor 7 (Mus musculus) (UniProt P58681); assay: Agonist activity at TLR7 in Balb/c mouse splenocytes assessed as induction of IL-6 secretion in supernatant after 18 hrs relative to resiquimod; format: cell-based
T3 sequence (whole entry): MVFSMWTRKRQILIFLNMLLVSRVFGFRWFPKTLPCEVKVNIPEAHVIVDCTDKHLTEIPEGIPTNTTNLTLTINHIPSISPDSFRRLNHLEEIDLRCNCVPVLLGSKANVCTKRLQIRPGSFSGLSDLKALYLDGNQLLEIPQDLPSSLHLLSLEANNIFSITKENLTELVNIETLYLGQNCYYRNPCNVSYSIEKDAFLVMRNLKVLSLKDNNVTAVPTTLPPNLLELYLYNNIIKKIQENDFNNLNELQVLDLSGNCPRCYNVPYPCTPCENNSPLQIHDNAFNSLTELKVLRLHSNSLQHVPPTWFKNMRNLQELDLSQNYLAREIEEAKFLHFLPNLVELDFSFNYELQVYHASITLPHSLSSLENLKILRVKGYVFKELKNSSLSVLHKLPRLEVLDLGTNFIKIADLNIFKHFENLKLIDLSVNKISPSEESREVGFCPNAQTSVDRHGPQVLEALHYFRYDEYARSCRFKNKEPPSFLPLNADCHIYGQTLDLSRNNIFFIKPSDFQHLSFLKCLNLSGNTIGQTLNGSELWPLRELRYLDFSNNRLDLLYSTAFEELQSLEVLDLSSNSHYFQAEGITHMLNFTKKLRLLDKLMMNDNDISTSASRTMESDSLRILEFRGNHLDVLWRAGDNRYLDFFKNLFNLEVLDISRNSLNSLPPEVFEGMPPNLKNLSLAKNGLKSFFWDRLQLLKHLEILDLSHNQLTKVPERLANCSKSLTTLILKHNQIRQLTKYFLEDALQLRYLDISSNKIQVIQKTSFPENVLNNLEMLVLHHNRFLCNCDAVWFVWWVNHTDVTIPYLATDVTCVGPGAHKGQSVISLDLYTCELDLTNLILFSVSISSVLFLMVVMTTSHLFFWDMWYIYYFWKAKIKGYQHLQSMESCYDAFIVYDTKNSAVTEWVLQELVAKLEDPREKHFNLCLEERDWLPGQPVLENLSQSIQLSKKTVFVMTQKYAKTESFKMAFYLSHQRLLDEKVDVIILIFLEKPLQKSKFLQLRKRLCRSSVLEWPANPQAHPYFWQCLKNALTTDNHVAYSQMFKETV
Method in brief: (§2)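 Spleens from female BALB/c mice (6−10 weeks), single-cell suspension, RBC lysis; 5 × 10⁵ splenocytes per well in RPMI 1640 with 10% FCS, 2-ME. Compounds as sodium salts (1 equiv NaOH) from 10 mM water stocks, 3-fold 10-point dilutions from 30 μM.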

[4] = molecular target: T4, Toll-like receptor 7 (Mus musculus, UniProt P58681); assay: Agonist activity at TLR7 in Balb/c mouse splenocytes assessed as induction of IL-6 secretion in supernatant after 18 hrs; format: cell-based; method in brief: as §2
T4 sequence (P58681 whole entry): T3 sequence (whole entry)

[5] = molecular target: T2, Toll-like receptor 7; assay: Agonist activity at human TLR7 expressed in HEK293 cells incubated for 6 hrs by luciferase reporter gene assay; format: cell-based
Method in brief: (§3)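 HEK293 stably carrying NF-κB-firefly luciferase reporter plus human TLR7 (best resiquimod-responding clone), maintained under puromycin/blasticidin. 25 000 cells per well in DMEM with 3% FCS.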

[6] = molecular target: T5, Toll-like receptor 7 (Homo sapiens) (UniProt Q9NYK1); assay: Agonist activity at human TLR7 expressed in HEK293 cells incubated for 6 hrs by luciferase reporter gene assay relative to resiquimod; format: cell-based; method in brief: as §3
T5 sequence (whole entry): T2 sequence (Q9NYK1 whole entry)

[7] = molecular target: T5, Toll-like receptor 7 (Homo sapiens); assay: Agonist activity at TLR7 in human PBMC assessed as induction of IL-6 secretion in supernatant after 18 hrs relative to resiquimod; format: cell-based; method in brief: as §1
[8] = molecular target: T5, Toll-like receptor 7 (Homo sapiens); assay: Agonist activity at TLR7 in human PBMC assessed as IL-6 level in supernatant after 18 hrs; method in brief: as §1
[9] = molecular target: T3, Toll-like receptor 7 (Mus musculus); assay: Agonist activity at TLR7 in Balb/c mouse splenocytes assessed as IL-6 level in supernatant after 18 hrs; format: cell-based; method in brief: as §2

EC50 [5] [nM] | %max [6] [%] | EC50 [2] | %max [7] | Activity [8] [pg/mL] | Activity [9] [pg/mL] | Structure (SMILES) | Activity [1] [%] | EC50 ([2]; read-out: EC50) [nM] | %max [3] [%] | EC50 [4] [nM]
– | – | – | – | – | – | COc1ccc(CCc2cnc3c(N)nc4cc(/C=C(\F)P(=O)(O)O)ccc4c3c2)c(C)c1 | < 5 | 3400 | 220 | 570
5600 | 112 | Not Active | inactive | – | – | COc1ccc(CCc2cnc3c(N)nc4cc(C(=O)P(=O)(O)O)ccc4c3c2)c(C)c1 | < 5 | – | 117 | 14000
– | – | – | – | – | – | Cc1cc(OCCCP(=O)(O)O)ccc1CCc1cnc2c(N)nc3cc(CCC(=O)O)ccc3c2c1 | < 5 | 290 | 100 | 310
– | – | – | – | 12500 | 600 | CCOCc1nc2c(N)nc3ccccc3c2n1CC(C)(C)O | – | – | – | –
– | – | – | – | – | – | COc1ccc(CCc2cnc3c(N)nc4cc(CCP(=O)(O)O)ccc4c3c2)c(C)c1 | < 5 | 400 | 124 | 130
– | – | – | – | – | – | COc1ccc(CCc2cnc3c(N)nc4cc(C(=O)C(F)(F)P(=O)(O)O)ccc4c3c2)c(C)c1 | < 5 | 7800 | 100 | 3400
– | – | – | – | – | – | Cc1ccc2c(c1)nc(N)c1ncc(CCc3ccc(OCCCC(F)(F)P(=O)(O)O)cc3C)cc12 | < 5 | 1600 | 47 | 3200
3100 | 94 | – | 55% | – | – | Cc1ccc2c(c1)nc(N)c1ncc(CCc3ccc(OCCOCCOCCP(=O)(O)O)cc3C)cc12 | < 5 | 8200 | 83 | 3600

Structure (SMILES) | EC50 [5] [nM] | %max [6] [%] | EC50 [2] | %max [7] | Activity [8] [pg/mL] | Activity [9] [pg/mL] | Activity [1] [%] | EC50 ([2]; read-out: EC50) [nM] | %max [3] [%] | EC50 [4] [nM]
COc1ccc(CCc2cnc3c(N)nc4cc(/C=C/P(=O)(O)O)ccc4c3c2)c(C)c1 | 150 | – | – | – | – | – | < 5 | 1700 | 81 | 2500
